Data: ChEMBL document CHEMBL3627671, “Novel derivatives of nitro-substituted salicylic acids: Synthesis, antimicrobial activity and cytotoxicity” (Bioorg Med Chem, 2015)
Converted amounts (≈) assume the structure as drawn.

Tests used:
Enterococcus sp. [1] = experiment: Antibacterial activity against Enterococcus sp. J 14365/08 after 48 hrs by microdilution broth method; type: functional; details: J 14365/08, 48 h
In short: (§1)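 Mueller-Hinton broth microdilution (modified M07-A07), pH 7.4 (±0.2). Compounds dissolved in DMSO, tested at final 500 to 0.49 µmol/L. Inoculum in sterile water matched to 0.5 McFarland. Incubated in the dark, humid atmosphere, 35 °C, read at 24 and 48 h visually and at 540 nm. MIC taken as ≥95% growth reduction (IC95) versus control.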

Mycobacterium kansasii [2] = experiment: Antimycobacterial activity against Mycobacterium kansasii 6509/96 after 7 days; type: functional; details: 6509/96, 168 h
In short: (§2)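 Šula's semisynthetic medium micromethod at 37 °C, read after 7, 14 and 21 days. The 1.0 McFarland suspension was diluted 10^-4. MIC determined. 6509/96 is a clinical isolate.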

Staphylococcus aureus [3] = experiment: Antibacterial activity against methicillin-resistant Staphylococcus aureus H 5996/08 after 48 hrs by microdilution broth method; type: functional; details: H 5996/08, 48 h
Nakaseomyces glabratus [4] = experiment: Antifungal activity against Candida glabrata 20/I after 48 hrs by microdilution broth method; type: functional
In short: (§3)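 CLSI M27-A3 broth microdilution in RPMI 1640 with glutamine, buffered to pH 7.0 with MOPS; DMSO diluent. Yeast inoculum 5 × 10^3 ± 0.2 CFU/mL. Moulds grown on Sabouraud agar 3–10 days before spore harvest, final inoculum 0.5-5 × 10^4 CFU/mL, checked in a Bürker chamber. Incubated dark, humid, 35 °C, read at 24 and 48 h visually and at 540 nm. MIC taken as ≥80% (yeasts) or ≥50% (filamentous) growth reduction versus control.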

Candida tropicalis [5] = experiment: Antifungal activity against Candida tropicalis 156 after 24 hrs by microdilution broth method; type: functional; details: Candida tropicalis, 156, 24 h; in short: as §3
Lichtheimia corymbifera [6] = experiment: Antifungal activity against Absidia corymbifera 272 after 48 hrs by microdilution broth method; type: functional; details: Lichtheimia corymbifera, 272, 48 h; in short: as §3
Klebsiella pneumoniae [7] = experiment: Antibacterial activity against Klebsiella pneumoniae D 11750/08 after 24 hrs by microdilution broth method; type: functional; details: D 11750/08, 24 h; in short: as §1
Staphylococcus aureus [8] = experiment: Antibacterial activity against Staphylococcus aureus CCM 4516/08 after 24 hrs by microdilution broth method; type: functional; details: CCM 4516/08, 24 h
[9] = system: Staphylococcus epidermidis; experiment: Antibacterial activity against Staphylococcus epidermidis H 6966/08 after 24 hrs by microdilution broth method; type: functional; details: H 6966/08, 24 h; in short: as §1
Candida albicans [10] = experiment: Antifungal activity against Candida albicans ATCC 44859 after 48 hrs by microdilution broth method; type: functional; details: ATCC 44859, 48 h; in short: as §3
[11] = Selectivity index, ratio of CI50 for human HepG2 cells to MIC100 for Mycobacterium tuberculosis H37Rv 331/88
Pichia kudriavzevii [12] = experiment: Antifungal activity against Candida krusei E28 after 48 hrs by microdilution broth method; type: functional; details: E28, 48 h; in short: as §3
Mycobacterium avium [13] = experiment: Antimycobacterial activity against Mycobacterium avium 330/80 after 21 days; type: functional; details: 330/80, 504 h
[14] = system: Staphylococcus epidermidis; experiment: Antibacterial activity against Staphylococcus epidermidis H 6966/08 after 48 hrs by microdilution broth method; type: functional; details: H 6966/08, 48 h; in short: as §1
Enterococcus sp. [15] = experiment: Antibacterial activity against Enterococcus sp. J 14365/08 after 24 hrs by microdilution broth method; type: functional; details: J 14365/08, 24 h; in short: as §1
Aspergillus fumigatus [16] = experiment: Antifungal activity against Aspergillus fumigatus 231 after 24 hrs by microdilution broth method; type: functional; details: Aspergillus fumigatus, 231, 24 h; in short: as §3
Trichosporon asahii [17] = experiment: Antifungal activity against Trichosporon asahii 1188 after 48 hrs by microdilution broth method; type: functional; details: Trichosporon asahii, 1188, 48 h; in short: as §3
Mycobacterium kansasii [18] = experiment: Antimycobacterial activity against Mycobacterium kansasii 235/80 after 14 days; type: functional; details: 235/80, 336 h; in short: as §2
Mycobacterium avium [19] = experiment: Antimycobacterial activity against Mycobacterium avium 330/80 after 14 days; type: functional; details: 330/80, 336 h
Escherichia coli [20] = experiment: Antibacterial activity against Escherichia coli CCM4517 after 48 hrs by microdilution broth method; type: functional; details: CCM4517, 48 h; in short: as §1
Pseudomonas aeruginosa [21] = experiment: Antibacterial activity against Pseudomonas aeruginosa CCM 1961 after 48 hrs by microdilution broth method; type: functional; details: CCM 1961, 48 h; in short: as §1
Klebsiella pneumoniae [22] = experiment: Antibacterial activity against ESBL-positive Klebsiella pneumoniae J 14368/08 after 48 hrs by microdilution broth method; type: functional; details: J 14368/08, 48 h; in short: as §1
Mycobacterium kansasii [23] = experiment: Antimycobacterial activity against Mycobacterium kansasii 235/80 after 7 days; type: functional; details: 235/80, 168 h; in short: as §2
Mycobacterium kansasii [24] = experiment: Antimycobacterial activity against Mycobacterium kansasii 6509/96 after 14 days; type: functional; details: 6509/96, 336 h; in short: as §2
Pseudomonas aeruginosa [25] = experiment: Antibacterial activity against Pseudomonas aeruginosa CCM 1961 after 24 hrs by microdilution broth method; type: functional; details: CCM 1961, 24 h; in short: as §1
Staphylococcus aureus [26] = experiment: Antibacterial activity against methicillin-resistant Staphylococcus aureus H 5996/08 after 24 hrs by microdilution broth method; type: functional; details: H 5996/08, 24 h
Candida tropicalis [27] = experiment: Antifungal activity against Candida tropicalis 156 after 48 hrs by microdilution broth method; type: functional; details: Candida tropicalis, 156, 48 h; in short: as §3
Staphylococcus aureus [28] = experiment: Antibacterial activity against Staphylococcus aureus CCM 4516/08 after 48 hrs by microdilution broth method; type: functional; details: CCM 4516/08, 48 h
Escherichia coli [29] = experiment: Antibacterial activity against Escherichia coli CCM4517 after 24 hrs by microdilution broth method; type: functional; details: CCM4517, 24 h; in short: as §1
Pichia kudriavzevii [30] = experiment: Antifungal activity against Candida krusei E28 after 24 hrs by microdilution broth method; type: functional; details: E28, 24 h; in short: as §3
[31] = system: Trichophyton mentagrophytes; experiment: Antifungal activity against Trichophyton mentagrophytes 445 after 48 hrs by microdilution broth method; type: functional; details: Trichophyton mentagrophytes, 445, 48 h
Mycobacterium kansasii [32] = experiment: Antimycobacterial activity against Mycobacterium kansasii 235/80 after 21 days; type: functional; details: 235/80, 504 h; in short: as §2
Mycobacterium kansasii [33] = experiment: Antimycobacterial activity against Mycobacterium kansasii 6509/96 after 21 days; type: functional; details: 6509/96, 504 h; in short: as §2
Lichtheimia corymbifera [34] = experiment: Antifungal activity against Absidia corymbifera 272 after 24 hrs by microdilution broth method; type: functional; details: Lichtheimia corymbifera, 272, 24 h; in short: as §3
Aspergillus fumigatus [35] = experiment: Antifungal activity against Aspergillus fumigatus 231 after 48 hrs by microdilution broth method; type: functional; details: Aspergillus fumigatus, 231, 48 h; in short: as §3
Candida albicans [36] = experiment: Antifungal activity against Candida albicans ATCC 44859 after 24 hrs by microdilution broth method; type: functional; details: ATCC 44859, 24 h; in short: as §3
Nakaseomyces glabratus [37] = experiment: Antifungal activity against Candida glabrata 20/I after 24 hrs by microdilution broth method; type: functional; in short: as §3
HepG2 = experiment: Cytotoxicity against human HepG2 cells after 24 hrs […]; type: cell-based; details: HepG2, 24 h
[38] = system: Mycobacterium tuberculosis; experiment: Antimycobacterial activity against Mycobacterium tuberculosis H37Rv 331/88 after 21 days; type: functional; details: H37Rv 331/88, 504 h
Klebsiella pneumoniae [39] = experiment: Antibacterial activity against Klebsiella pneumoniae D 11750/08 after 48 hrs by microdilution broth method; type: functional; details: D 11750/08, 48 h; in short: as §1
Trichosporon asahii [40] = experiment: Antifungal activity against Trichosporon asahii 1188 after 24 hrs by microdilution broth method; type: functional; details: Trichosporon asahii, 1188, 24 h; in short: as §3
[41] = system: Trichophyton mentagrophytes; experiment: Antifungal activity against Trichophyton mentagrophytes 445 after 24 hrs by microdilution broth method; type: functional; details: Trichophyton mentagrophytes, 445, 24 h
[42] = system: Mycobacterium tuberculosis; experiment: Antimycobacterial activity against Mycobacterium tuberculosis H37Rv 331/88 after 14 days; type: functional; details: H37Rv 331/88, 336 h
Klebsiella pneumoniae [43] = experiment: Antibacterial activity against ESBL-positive Klebsiella pneumoniae J 14368/08 after 24 hrs by microdilution broth method; type: functional; details: J 14368/08, 24 h; in short: as §1

O=C(Nc1cc(C(F)(F)F)cc(C(F)(F)F)c1)c1cc([N+](=O)[O-])ccc1O
MIC (Enterococcus sp. [1]): 500 µM (≈ 197 µg/mL) | MIC (Mycobacterium kansasii [2]): 16 µM (≈ 6.31 µg/mL) | MIC (Staphylococcus aureus [3]): 7.81 µM (≈ 3.08 µg/mL) | MIC (Nakaseomyces glabratus [4]): > 500 µM | MIC (Candida tropicalis [5]): > 500 µM | MIC (Lichtheimia corymbifera [6]): > 500 µM | MIC (Klebsiella pneumoniae [7]): > 500 µM | MIC (Staphylococcus aureus [8]): 3.9 µM (≈ 1.54 µg/mL) | MIC [9]: 15.6 µM (≈ 6.16 µg/mL) | MIC (Candida albicans [10]): > 500 µM | Selectivity Index [11]: 0.869 | MIC (Pichia kudriavzevii [12]): > 500 µM | MIC (Mycobacterium avium [13]): 32 µM (≈ 12.6 µg/mL) | MIC [14]: 15.6 µM (≈ 6.16 µg/mL) | MIC (Enterococcus sp. [15]): 500 µM (≈ 197 µg/mL) | MIC (Aspergillus fumigatus [16]): > 500 µM | MIC (Trichosporon asahii [17]): > 500 µM | MIC (Mycobacterium kansasii [18]): 32 µM (≈ 12.6 µg/mL) | MIC (Mycobacterium avium [19]): 32 µM (≈ 12.6 µg/mL) | MIC (Escherichia coli [20]): > 500 µM | MIC (Pseudomonas aeruginosa [21]): > 500 µM | MIC (Klebsiella pneumoniae [22]): > 500 µM | MIC (Mycobacterium kansasii [23]): 16 µM (≈ 6.31 µg/mL) | MIC (Mycobacterium kansasii [24]): 32 µM (≈ 12.6 µg/mL) | MIC (Pseudomonas aeruginosa [25]): > 500 µM | MIC (Staphylococcus aureus [26]): 7.81 µM (≈ 3.08 µg/mL) | MIC (Candida tropicalis [27]): > 500 µM | MIC (Staphylococcus aureus [28]): 3.9 µM (≈ 1.54 µg/mL) | MIC (Escherichia coli [29]): > 500 µM | MIC (Pichia kudriavzevii [30]): > 500 µM | MIC [31]: > 500 µM | MIC (Mycobacterium kansasii [32]): 32 µM (≈ 12.6 µg/mL) | MIC (Mycobacterium kansasii [33]): 32 µM (≈ 12.6 µg/mL) | MIC (Lichtheimia corymbifera [34]): > 500 µM | MIC (Aspergillus fumigatus [35]): > 500 µM | MIC (Candida albicans [36]): > 500 µM | MIC (Nakaseomyces glabratus [37]): > 500 µM | IC50 (HepG2): 13.9 µM | MIC [38]: 16 µM (≈ 6.31 µg/mL) | MIC (Klebsiella pneumoniae [39]): > 500 µM | MIC (Trichosporon asahii [40]): > 500 µM | MIC [41]: > 500 µM | MIC [42]: 16 µM (≈ 6.31 µg/mL) | MIC (Klebsiella pneumoniae [43]): > 500 µM
